Results on 24 compounds are retold here after ChEMBL document CHEMBL1833791, “Synthesis and biological evaluation of α,β-unsaturated lactones as potent immunosuppressive agents” (Bioorg Med Chem Lett, 2011).

Molecules are shown by their SMILES. pIC50: −log10 of the molar value. The source made the active and inactive calls. No cut-off for these calls is given here.

For assay [1], the system named is Jurkat. Briefly: Immunosuppressive activity in human Jurkat T cells assessed as inhibition of PMA-induced IL-2 production at 1 uM after 13 hrs by ELISA relative to control. It counts as functional. The procedure, abridged: (§1)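 Jurkat T lymphocytes at 1 × 10^6 cells/mL were given compound at 1 μM or 10 μM final, then stimulated with 5 nM ionomycin plus 500 nM PMA for 13 h at 37 °C. Cells were spun down and supernatant IL-2 was measured by sandwich ELISA (anti-human IL-2 capture, biotinylated anti-human IL-2 detection). Values are % inhibition versus DMSO negative control, from at least three experiments.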
(An ELISA detects its analyte on a solid surface through an enzyme-linked reagent.)

Assay [2] has as its system Jurkat. The experiment in a line: Immunosuppressive activity in human Jurkat T cells assessed as inhibition of PMA-induced IL-2 production at 10 uM after 13 hrs by ELISA relative to control. Format: functional. The gist of the method:
as §1

In assay [3] the test system is Jurkat. The experiment in a line: Immunosuppressive activity in human Jurkat T cells assessed as inhibition of PMA-induced IL-2 production after 13 hrs by ELISA. It counts as functional, cell-based.

Take `Cc1ccc2ccccc2c1C1CC=CC(=O)O1` (centres undefined): the inhibition at 1 µM in the assay on Jurkat [1] worked out at 6.4%. Also, in the assay on Jurkat [2], the inhibition at 10 µM is 75.5%.
The like results for `O=C1C=CCC(c2ccnc3ccccc23)O1` (centres undefined) were, in that order, 27.8% and 100%.
For the compound `O=C1C=CCC(c2cc3ccccc3o2)O1` (centres undefined), the inhibition at 1 µM with Jurkat [1] amounted to 100%. In the assay with Jurkat [3], the pIC50 is 7.17. Moreover, the inhibition at 10 µM with Jurkat [2] came to 100%.
`O=C1C=CCC(c2ccsc2)O1` (centres undefined): the inhibition entry in the assay on Jurkat [1] is “inactive”. Further, the inhibition at 10 µM in the assay on Jurkat [2] stood at 46.2%.
As to `O=C1C=CCC(CC23CC4CC(CC(C4)C2)C3)O1` (centres undefined), in the assay with Jurkat [1], the inhibition at 1 µM was 57.4%. Also, the pIC50 in the assay with Jurkat [3] was 5.80. For the same compound, the inhibition at 10 µM in the assay on Jurkat [2] is 100%.
For `O=C1C=CCC(c2csc3ccccc23)O1` (centres undefined) the same measures were 77.1%, 6.04 and 100%.
Regarding `O=C1C=CCC(C(c2ccccc2)c2ccccc2)O1` (centres undefined), the inhibition at 1 µM in the assay with Jurkat [1] stood at 18.7%. Further, in the assay with Jurkat [2], the inhibition at 10 µM came to 89.2%.
For `Cc1ccc(C2CC=CC(=O)O2)c2ccccc12` (centres undefined), the inhibition at 1 µM with Jurkat [1] worked out at 57.4%. Also, in the assay on Jurkat [2], the inhibition at 10 µM was 100%.
Consider `COc1ccc(C2CC=CC(=O)O2)cc1` (centres undefined), for which the inhibition at 1 µM in the assay with Jurkat [1] was found to be 39.8%. Moreover, the inhibition at 10 µM with Jurkat [2] amounted to 87.2%.
For the compound `O=C1C=CCC(c2ccco2)O1` (centres undefined), the inhibition result in the assay with Jurkat [1] was “inactive”. In addition, the inhibition at 10 µM in the assay with Jurkat [2] was determined as 21.7%.
For the compound `Cc1ccc(C2CC=CC(=O)O2)cc1` (centres undefined), in the assay on Jurkat [1], the inhibition at 1 µM came to 89%. For the same compound, the pIC50 in the assay on Jurkat [3] is 6.85. Also, the inhibition at 10 µM with Jurkat [2] turned out to be 80.6%.
For the compound `Cc1ccccc1C1CC=CC(=O)O1` (centres undefined), the inhibition at 1 µM in the assay on Jurkat [1] came to 15.2%. In the assay with Jurkat [2], the inhibition at 10 µM was 86.1%.
The like results for `Cc1cccc(C2CC=CC(=O)O2)c1` (centres undefined) were, in that order, 47.9% and 64.5%.
For the compound `O=C1C=CCC(/C=C/c2ccccc2)O1` (centres undefined), in the assay on Jurkat [1], the inhibition at 1 µM came out at 12.7%. Besides, the inhibition at 10 µM in the assay with Jurkat [2] came out at 90.1%.
On to `O=C1C=CCC(c2ccoc2)O1` (centres undefined), for which the inhibition entry in the assay with Jurkat [1] and in the assay on Jurkat [2] was “inactive” throughout.
For the compound `O=C1C=CCC(c2cccs2)O1` (centres undefined), in the assay on Jurkat [1], the inhibition result was “inactive”. The inhibition at 10 µM in the assay with Jurkat [2] was 59.6%.
Regarding `O=C1C=CCC(c2ccc(OCc3ccccc3)cc2)O1` (centres undefined), the inhibition at 1 µM with Jurkat [1] is 28%. In addition, the inhibition at 10 µM in the assay on Jurkat [2] was found to be 98.9%.
For the compound `O=C1C=CCC(c2ccccc2)O1` (centres undefined), the inhibition at 1 µM with Jurkat [1] was found to be 89.7%. The negative-log IC50 (pIC50) with Jurkat [3] was 6.78. For the same compound, in the assay with Jurkat [2], the inhibition at 10 µM stood at 82.6%.
Turning to `O=C1C=CCC(c2cnc3ccccc3c2)O1` (centres undefined), the inhibition at 1 µM with Jurkat [1] worked out at 41.5%. Moreover, the inhibition at 10 µM with Jurkat [2] was 98.7%.
Take `COc1cccc(C2CC=CC(=O)O2)c1` (centres undefined): the inhibition result in the assay with Jurkat [1] is “inactive”. In addition, in the assay on Jurkat [2], the inhibition at 10 µM came to 90.4%.
Regarding `O=C1C=CCC(c2ccc3ccccc3c2)O1` (centres undefined), the inhibition at 1 µM with Jurkat [1] worked out at 37.5%. In the assay on Jurkat [2], the inhibition at 10 µM came to 97.2%.
With `COc1ccccc1C1CC=CC(=O)O1` (centres undefined), the inhibition at 1 µM in the assay with Jurkat [1] was determined as 11%. Besides, the inhibition at 10 µM in the assay with Jurkat [2] was 89.2%.
For the compound `O=C1C=CCC(c2cccc3ccccc23)O1` (centres undefined), the inhibition at 1 µM in the assay with Jurkat [1] was determined as 72.5%. Moreover, in the assay with Jurkat [2], the inhibition at 10 µM stood at 100%.
`O=C1C=CCC(Cc2ccc3ccccc3c2)O1` (centres undefined): the inhibition at 1 µM with Jurkat [1] turned out to be 67.7%. Besides, in the assay on Jurkat [3], the negative logarithm of the IC50 (pIC50) is 6.40. Further, the inhibition at 10 µM with Jurkat [2] worked out at 100%.

A word on the inhibition: it is how much of the control response was suppressed. As a reminder, the pIC50 is the IC50 on a negative log10 scale, so that one unit is a factor of ten.
